Rows were chosen to be rich in hits. Some 4.2% of all compounds tested hit in one or more screens of this group.
HDAC3 inhib = inhibitors of human histone deacetylase 3; O15379; AID 2718; inhibition, % at 8.3 µM; recombinant HDAC3, fluorogenic peptide/trypsin coupled, fluorescence; 320,000 compounds, 0.15% hits; in the data active means inhibition above about 26%, passing the limit was not always enough
Target sequence (O15379 whole entry, looked up): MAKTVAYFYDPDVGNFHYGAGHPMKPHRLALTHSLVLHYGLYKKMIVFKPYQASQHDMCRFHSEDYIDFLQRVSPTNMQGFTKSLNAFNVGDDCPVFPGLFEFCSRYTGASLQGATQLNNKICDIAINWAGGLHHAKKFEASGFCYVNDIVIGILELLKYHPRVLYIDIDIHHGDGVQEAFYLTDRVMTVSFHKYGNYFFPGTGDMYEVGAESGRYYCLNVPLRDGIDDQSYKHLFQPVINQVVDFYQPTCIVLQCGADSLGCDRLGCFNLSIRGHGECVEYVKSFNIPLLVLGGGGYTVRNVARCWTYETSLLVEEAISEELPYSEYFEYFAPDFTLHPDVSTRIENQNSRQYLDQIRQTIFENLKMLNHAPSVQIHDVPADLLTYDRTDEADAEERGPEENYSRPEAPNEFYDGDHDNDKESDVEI
CTSL1 counter = counter-screen for PFM18AAP inhibitors: inhibitors of F. hepatica cathepsin L1; inhibition, % at 5.96 µM; recombinant F. hepatica cathepsin L1, Z-Leu-Arg-MCA fluorescence; 300,000 compounds, 0.49% hits;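 active means inhibition above the mean of all tested compounds plus 3 SD, set per screening campaign, cut at about 17% in these data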
M18AAP inhibitor = blocks P. falciparum M18 aspartyl aminopeptidase | recombinant PfM18AAP, H-Glu-NHMec fluorogenic cleavage | inhibition, % at 7.35 µM | 290,000 compounds, 1.2% hits;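 active means inhibition above the campaign mean inhibition over all tested compounds plus 3 SD, cut at about 28% in these data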
SENP1 inh = inhibitors of human SENP1 SUMO protease catalytic domain | Q9P0U3 | recombinant SENP1 catalytic domain, CyPet-SUMO1-YPet FRET cleavage | inhibition, % at 10 µM | 360,000 compounds, 0.21% hits | AID 624204;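 active means inhibition at least 30% at 10 µM, raw YFP signal under a set limit, fluorescence ratio 0.5 to 1.5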
Target sequence (Q9P0U3 419-644 limits assumed): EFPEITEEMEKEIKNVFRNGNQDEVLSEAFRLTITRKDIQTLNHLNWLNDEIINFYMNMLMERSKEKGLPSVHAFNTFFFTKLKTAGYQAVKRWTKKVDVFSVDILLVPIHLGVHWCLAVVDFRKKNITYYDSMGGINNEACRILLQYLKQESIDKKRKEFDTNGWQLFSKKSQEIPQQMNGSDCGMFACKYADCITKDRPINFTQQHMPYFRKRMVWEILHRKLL
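system = hSENP1 catalytic domain, recombinant | reagent = SFCypet-SUMO1-SFYpet substrate at 25 nM | doses = one dose per compound, 10 µM, 0.5% DMSO | incubation = enzyme reaction for 50 min at room temperature, dark | measured by = FRET, CFP and YFP emission | controls = no-enzyme low, enzyme-DMSO high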
AHR activator = human AHR activation | AHR-responsive luciferase reporter cells, luminescence | activation, % at 5 µM | AID 2796 | 320,000 compounds, 2.5% hits; in the data active means activation above about 47%
GAA850 FXN act = increases GAA850 frataxin promoter reporter activity | activation, % at 6 µM | 360,000 compounds, 0.56% hits | HEK293 lucGAA850 FXN promoter luciferase reporter, 24 h; percent of 10 µM SAHA response;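 active means activation above the average of all compounds screened plus 3 SD, cutoff fixed separately per campaign, cut at about 7.5% in these data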
GAA30 counter = counter-screen for GAA850 frataxin promoter activators: GAA30 promoter activation | shares compounds with GAA850 FXN act | HEK293 lucGAA30 FXN promoter luciferase, 24 h; DMSO = 0%, 5 µM ipriflavone = 100% | activation, % at 6 µM | 1,900 compounds, 66% hits;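 active means mean activation above the mean of solvent-only control wells plus 3 SD, cut at about 22% in these data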;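 further: counterscreen of GAA850 promoter hits where activity marks nonselective or luminescence artifacts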
GAA850 confirm = GAA850 FXN promoter activation confirmation. shares compounds with GAA850 FXN act. HEK293 lucGAA850 FXN promoter luciferase reporter, 24 h; 100% = activation by SAHA. activation, % at 6 µM. 1,900 compounds, 86% hits. AID 588351;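 active means mean activation above a set limit taken from the primary screen, cut at about 8% in these data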
Numbers stand for hits; n = inactive; x = no result given.

SMILES	HDAC3 inhib	CTSL1 counter	M18AAP inhibitor	SENP1 inh	AHR activator	GAA850 FXN act	GAA30 counter	GAA850 confirm
CCOC(=O)c1c(C)[nH]c(C(=O)OCCOc2ccccc2C)c1C	x	x	n	n	x	9.5	98.1	25.8
COc1cccc(N=NC2C(=O)N(C(N)=S)N=C2C)c1 (centres undefined)	n	n	x	n	n	n	x	x
CCCCCn1c(CN2CCN(c3cccc(Cl)c3)CC2)nc2c1c(=O)[nH]c(=O)n2C	n	n	n	n	n	8.5	n	n
Cc1cccc(C)c1NC(=O)CNCC(=O)Nc1c(C)cccc1C	n	n	n	n	n	n	x	x
CCCCn1c(/C=N/Nc2nc3ccccc3[nH]2)nc2ccccc21	n	n	n	n	73	12	n	n
COc1ccc(/C(C)=N/Nc2ccc(C(=O)O)cc2)cc1OC	x	n	28.6	n	n	8.5	93.3	32.1
CCOP(=O)(Nc1cccc2oc(=O)c3ccccc3c12)OCC	x	x	x	n	x	7.8	25.2	17.5
Clc1ccccc1OCCn1cnc2ccccc21	x	n	n	n	n	9.2	41	24
Cc1nc2ccccn2c1C(=O)NNC(=S)Nc1ccccc1	n	n	n	n	n	n	x	x
Cc1ccnc(N/N=C/c2ccco2)n1	n	n	n	n	n	n	x	x
COC(=O)c1ccc(/C=C(\C#N)C(=O)NC(C)c2ccccc2)cc1 (centres undefined)	n	n	n	n	n	n	x	x
CCCNC(=O)c1oc2ccc3c(c2c1C)C=CC(C)(C)O3	n	n	n	n	n	10.1	91.2	40.6
O=C(Cc1ccc([N+](=O)[O-])cc1)NNC(=O)c1ccc2c(c1)OCO2	n	x	n	n	x	n	x	x
COc1ccc(OC)c(/C=C/c2[nH]c(=O)[nH]c(=O)c2[N+](=O)[O-])c1	x	x	n	n	x	n	x	x
CCCCNC(=O)c1nc(C2CCN(S(=O)(=O)c3cccc(C(F)(F)F)c3)CC2)oc1-c1ccccc1	x	x	x	n	x	x	x	x
COc1cccc(NC(=O)/C=C/c2ccccc2[N+](=O)[O-])c1	n	n	n	n	n	n	x	x
Cc1cccc(N2C(=O)N3[C@H](c4ccc(Br)cc4)[C@@H]4C(=O)N(C(C)(C)C)C(=O)[C@@H]4[C@]3(C)C2=O)c1	n	n	n	n	n	14	28	16
NC(c1csc(Nc2ccc(C(=O)NCCCO)cn2)n1)c1ccccc1Cl (centres undefined)	x	x	x	n	x	n	x	x
Cc1ccc(O)c(NC(=O)c2cc(-c3cccs3)on2)c1	n	n	n	n	n	9.9	87	47
Clc1ncccc1-c1nnn(-c2ccccc2)n1	n	n	n	n	n	n	x	x
CC(C)c1ccc(NC(=O)c2cc(S(=O)(=O)N3CCCCC3)c[nH]2)cc1	n	n	n	n	n	n	x	x
Cc1ccc(OCc2ccc([N+](=O)[O-])cc2)c([N+](=O)[O-])n1	n	n	n	n	n	8.4	117	34
O=C(/C=N\O)NCCCNCc1ccccc1	n	n	n	n	n	20.9	26.1	9.0
CCCNC(=O)c1ccccc1NC(=O)c1ccccc1N(C)S(=O)(=O)c1ccccc1	n	n	n	n	n	14	n	19
Brc1ccc(-c2ccc(CNCc3ccccn3)o2)cc1	n	n	n	n	n	n	x	x
SMILES	HDAC3 inhib	CTSL1 counter	M18AAP inhibitor	SENP1 inh	AHR activator	GAA850 FXN act	GAA30 counter	GAA850 confirm
Cc1cc(C)c(C(CC(=O)c2cccs2)C(C#N)C#N)c(C)c1 (centres undefined)	x	n	n	n	58	9.0	100	61
Cn1cc([N+](=O)[O-])c(C(=O)Nc2ccc(-c3nc4ccccc4o3)cc2)n1	n	n	n	n	n	8.8	93	31
CCn1nc(C)c(CNC(=O)C2CCC(=O)N(CCc3ccc(Cl)cc3)C2)c1C (centres undefined)	n	n	n	n	n	n	x	x
COCCN(CC(=O)Nc1cccc(C)c1C)C(=O)CN1C(=O)NC2(CCCCC2)C1=O	n	x	x	n	n	n	x	x
CCn1c(=O)[nH]c(=O)c2c(N)c(C(=O)c3cc(F)ccc3F)sc21	n	n	n	n	n	8.7	23.1	17.6
CC(C)c1ccc(N(C(=O)c2csnn2)C(C(=O)NC(C)(C)C)c2ccncc2)cc1 (centres undefined)	n	n	n	n	n	14	115	32
COc1cccc(C(=O)Nc2cccc3c2ccc2cccn23)c1	n	n	n	n	n	n	x	x
O=C(/C=C/c1ccc([N+](=O)[O-])cc1)NCc1ccccn1	n	n	n	n	n	n	x	x
CCc1ccc(-c2cn(C3CCCCC3)c(=S)[nH]2)cc1	n	n	n	n	63	8.0	58	24
CN(Cc1ccccc1)c1nc(N)c([N+](=O)[O-])c(Nc2cccc(F)c2)n1	n	n	n	n	48	9.6	27	17
CCCC(=O)N1CCN(c2ccc(NC(=O)c3ccc([N+](=O)[O-])o3)cc2Cl)CC1	x	x	n	n	x	7.9	n	24
O=C(NC12CC3CC(CC(C3)C1)C2)OCCNC1CCCCC1	n	n	n	n	n	15	23	10
COc1cccc(OC)c1C(=O)Nc1nnc(-c2cccs2)s1	n	n	n	n	n	n	x	x
Cc1cc(C)cc(-n2c(SC(C)C(=O)NCc3ccc4c(c3)OCO4)nc3ccccc3c2=O)c1 (centres undefined)	n	n	n	n	n	8.7	24	8.2
COc1ccc(/C=C(\C#N)C(=O)NCc2ccccc2)cc1	n	n	n	n	n	n	x	x
CCOC(=O)N/N=C/c1c(C)nn(-c2ccccc2Cl)c1Cl	n	n	n	n	n	8.2	92.9	34.4
O=C(/C=C/C=C/c1ccccc1)c1ccco1	n	n	n	n	n	9.5	106	44
COc1ccc(NC(=O)C2(C)CCN2C(=O)c2ccccc2CCc2ccccc2)cc1OC (centres undefined)	x	x	x	n	x	n	x	x
Cc1ccc(Cl)cc1N1CCN(C(=O)C2CCN(c3nnc(-n4cccc4)s3)CC2)CC1	n	n	n	n	n	8.2	n	n
Brc1ccc2oc(-c3ccn[nH]3)cc2c1	n	n	n	n	n	7.8	116	38
O=C(Nc1ccon1)c1ccc(F)c(S(=O)(=O)N2CCCCC2)c1	n	n	n	n	n	n	x	x

Source: PubChem
